An excerpt weighted towards active compounds, which were near 2.9% of everything screened.
HTRA1 inhibitor: HTRA1 (human) protease inhibition; recombinant HTRA1, FP-rhodamine activity-based probe, fluorescence polarization; inhibition, % at 5.96 µM; actives 0.5% (n = 340,000); AID 504803; in the data active = inhibition above about 36%;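 also: 0% = enzyme with DMSO and 100% = wells lacking enzyme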
SIAE primary: blocks human sialic acid acetylesterase; inhibition, % at 9.66 µM; Q9HAT2; actives 0.69% (n = 370,000); AID 1053197; SIAE FP-Rh probe binding, fluorescence polarization;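 active = inhibition above a cutoff: mean of compounds within the control limits plus 3 SD of those, cut at about 17% in these data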;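 also: 0% = plate median of compound wells and 100% = probe without SIAE protein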
ABHD4 inh: inhibits mouse alpha/beta hydrolase domain 4; actives 0.54% (n = 370,000); AID 720543; inhibition, % at 8.92 µM; Q8VD66; purified mABHD4, FP-Rh probe fluorescence polarization;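 active = inhibition exceeding the mean over every tested compound plus 3 SD, cut at about 30% in these data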;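 also: 0% = plate median of compound wells and 100% = S159A mutant with DMSO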
Target sequence (Q8VD66 whole entry, looked up, the tested form may be a part): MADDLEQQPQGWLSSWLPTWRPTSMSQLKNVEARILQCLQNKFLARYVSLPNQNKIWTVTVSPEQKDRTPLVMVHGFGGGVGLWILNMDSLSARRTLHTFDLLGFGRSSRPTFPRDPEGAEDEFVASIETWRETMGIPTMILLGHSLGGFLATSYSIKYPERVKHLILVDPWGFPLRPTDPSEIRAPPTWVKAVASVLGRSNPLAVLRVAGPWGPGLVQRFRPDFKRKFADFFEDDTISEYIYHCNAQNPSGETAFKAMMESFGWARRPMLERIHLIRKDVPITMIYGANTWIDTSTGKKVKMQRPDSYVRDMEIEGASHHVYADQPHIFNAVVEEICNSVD
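Test system: mouse ABHD4 enzyme, wild type. Reagent: FP-Rh fluorescent activity-based probe, added after compound pre-incubation. Timing: pre-incubation 45 min, probe exposure 60 min, at 25 °C. Technique: FP readout, ex 525 nm / em 598 nm. Benchmarks: high control S159A mutant with DMSO, low control median of compound wells.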
TCR CD3 inh: blocks the human TCR-CD3 interaction | TAMRA-labeled TCR probe fluorescence, biochemical | inhibition, % at 9.4 µM | actives 0.37% (n = 360,000); in the data active = inhibition above about 19%;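 also: recombinant mutant TCR 2C K166C tagged with TAMRA read by polarization; 0% = receptor in buffer alone and 100% = receptor with positive control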
PRMT1 inh: PRMT1 (human) inhibition, primary screen | inhibition, % at 2.79 µM | AID 652257 | actives 1.3% (n = 370,000) | recombinant PRMT1, activity-based probe fluorescence polarization;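 active = inhibition above about 21% made by adding two undisclosed values, limit read from the data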
Target sequence (Q99873 whole entry, looked up): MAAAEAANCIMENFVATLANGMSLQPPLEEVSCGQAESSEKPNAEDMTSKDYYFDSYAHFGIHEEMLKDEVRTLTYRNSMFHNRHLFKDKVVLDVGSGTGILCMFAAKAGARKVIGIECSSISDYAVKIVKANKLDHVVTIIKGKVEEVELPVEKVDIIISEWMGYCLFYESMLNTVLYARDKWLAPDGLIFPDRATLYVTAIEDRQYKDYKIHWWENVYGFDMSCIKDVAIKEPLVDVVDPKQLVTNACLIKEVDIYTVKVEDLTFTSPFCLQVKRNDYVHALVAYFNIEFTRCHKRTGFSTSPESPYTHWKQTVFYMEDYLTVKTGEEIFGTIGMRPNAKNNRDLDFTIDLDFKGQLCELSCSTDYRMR
PAD4 inh: PAD4 (human) enzyme inhibition. Q9UM07. recombinant PAD4, RCA probe fluorescence polarization. inhibition, % at 6.36 µM. actives 0.41% (n = 330,000). AID 485272;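 active = percent inhibition above a cutoff equal to the mean of all tested compounds plus 3 SD, cut at about 15% in these data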;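 also: 0% = PAD4 with RCA probe and DMSO and 100% = probe without PAD4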
PAD4 confirm: confirmation of human PAD4 inhibitors | shares compounds with PAD4 inh | recombinant PAD4, RCA probe fluorescence polarization | inhibition, % at 6.36 µM | actives 28% (n = 1,200) | AID 488796;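 active = mean inhibition across replicates above the hit cutoff set by the earlier primary screen, cut at about 15% in these data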;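 also: inhibitors block active-site labeling by the probe so polarization falls; 0% = PAD4 with probe and DMSO and 100% = probe without PAD4 enzyme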
* marks the source's active call; other numbers are inactive results; . = no result shown; + = active, no number.

SMILES	HTRA1 inhibitor	SIAE primary	ABHD4 inh	TCR CD3 inh	PRMT1 inh	PAD4 inh	PAD4 confirm
CCC(C)n1c(NC(=O)c2ccccc2)c(C#N)c2nc3ccccc3nc21 (stereo not given)	-28.2	-15.6	-1.3	2.6	-1.8	28.9*	-17.5
Cc1[nH][nH]c(=O)c1C(c1c(C)[nH][nH]c1=O)c1cn(Cc2ccc(F)cc2)c2ccccc12	9.4	.	.	.	.	24.1*	-17.5
CCN(CC)C(=O)CC[C@H]1CC[C@]2(CCCN(C(=O)C(C)(C)C)C2)O1	.	4.4	1.3	.	-1.1	.	.
O=C(O)c1ccc(S(=O)(=O)c2ccccc2C(=O)O)c([N+](=O)[O-])c1	3.2	0.6	2.4	-4.2	3.6	-0.8	.
Cn1cnnc1SCC(=O)Nc1ccc(S(=O)(=O)N2CCCC2)cc1	-2.2	-2.4	3.2	3.3	-2.3	0.0	.
O=C1[C@H]2[C@@H](c3ccc(F)cc3)N3C(=O)N(c4ccccc4)C(=O)[C@@]3(Cc3ccc(Cl)cc3)[C@H]2C(=O)N1C1CCCCC1	-6.5	-20.7	-1.4	6.5	1.9	21.5*	2.4
CCC(=O)/C=C1/Sc2ccc(OC)cc2N1CC	9.5	-0.3	3.3	-1.2	8.8	4.3	.
N#Cc1c(NC(=O)c2ccc(Br)o2)n(-c2ccccc2)c2nc3ccccc3nc12	6.4	-15.3	2.9	-0.9	-2.0	36.3*	19.9*
O=C1C(Nc2ccccc2)=C(N2CCCCC2)C(=O)c2ccccc21	5.2	2.2	13.4	2.9	4.0	14.9*	-4.5
O=C(Nc1ccc(S(=O)(=O)Nc2ncccn2)cc1)c1ccc2ncsc2c1	-3.8	-14.8	-13.3	-8.3	23.9*	17.9*	9.5
COc1ccc(S[C@]2(C(=O)N3CCCC3)CC(=O)N(c3ccsc3)[C@@H]2c2ccc(OC)cc2)cc1	.	2.9	1.8	.	1.7	.	.
COc1ccc(C(c2c(C)[nH]n(-c3ccccc3)c2=O)c2c(C)[nH]n(-c3ccccc3)c2=O)cc1OC	19.7	7.1	9.2	2.9	2.9	68.9*	-0.2
COCCn1cnc2c1c(=O)n(Cc1ccc(C#N)cc1)c(=O)n2Cc1ccccc1	-2.4	4.0	3.9	-2.5	2.8	19.6*	2.3
CCC1OC2(C)OC(=N)C1(C#N)C(C#N)(C#N)C2c1ccccc1 (stereo not given)	12.3	6.8	11.3	8.1	4.6	15.5*	-1.2
CCCC[C@@H]1C(=O)N2N=Cc3cc4ccccc4cc3[C@H]2N2N=Cc3cc4ccccc4cc3[C@@H]12	.	-7.3	-6.4	.	5.1	.	.
CCc1ccc(/C=N/n2c(COc3ccccc3)n[nH]c2=S)cc1	-1.0	4.2	-12.5	-4.8	15.7	32.1*	12.9
CCOC(=O)C1(Cc2ccccc2)CCN(Cc2ccc(C(F)(F)F)cc2)CC1	.	7.2	0.7	.	-3.6	.	.
COC(=O)[C@@]12CCCCC3=C1N(CCC3)C(=O)[C@H]2CC(=O)NCc1cccc(C(F)(F)F)c1	.	-0.5	-2.7	.	0.0	.	.
c1ccc(CCn2c3ccccc3c3nnc(SCc4ccc5nonc5c4)nc32)cc1	-9.4	-9.6	3.6	1.8	-1.2	50.4*	2.1
Nc1c(C(=O)c2ccc(Cl)cc2)sc2nsc(SCCN3CCOCC3)c12	2.2	7.2	0.4	-4.1	-0.4	6.6	.
Cc1ccc(N(Cc2cc(=O)[nH]c3ccccc23)C(=O)C(C)C)cc1	-4.3	-1.9	0.9	8.9	-5.0	25.8*	24.5*
O=C1C(Nc2cccc(O)c2)=C(N2CCCCC2)C(=O)c2ccccc21	8.5	1.2	22.0	3.3	16.3	18.4*	13.3
O=C(CNC(=O)c1ccc(Br)cc1)NCC(=O)OCC(=O)c1ccc(F)cc1	-1.2	7.3	1.9	-3.2	-1.7	.	.
O=C1C(Cl)=C(NCc2cccnc2)C(=O)c2ccccc21	14.4	-2.2	1.3	1.9	1.6	21.4*	-6.7
Cc1cc(C)c(S(=O)(=O)Nc2ccc(Cl)cn2)c(C)c1	-0.5	-3.9	-1.3	-0.4	-1.3	21.4*	1.1
SMILES	HTRA1 inhibitor	SIAE primary	ABHD4 inh	TCR CD3 inh	PRMT1 inh	PAD4 inh	PAD4 confirm
COC(=O)c1ccccc1-c1ccc(C(c2c(C)[nH][nH]c2=O)c2c(C)[nH][nH]c2=O)o1	3.4	9.3	8.8	1.8	3.1	54.0*	13.3
COc1ccc(NC(=O)NC(C(F)(F)F)C(F)(F)F)cc1	4.1	3.5	-3.2	-2.3	0.3	14.8*	2.7
CC(CCN1CCC(C(O)(c2ccccc2)c2ccccc2)CC1)Oc1ccccc1C#N (stereo not given)	.	-0.4	3.1	.	1.9	.	.
COc1ccc(CN2CN3Cc4cc(F)ccc4C3CS2(=O)=O)cc1 (stereo not given)	.	-3.7	-0.5	.	-4.2	.	.
CN(C)CCCNc1cc(O)c2ncccc2c1	19.0	11.9	15.2	-8.7	10.6	15.7*	-9.8
CC(=O)Nc1ccc(SCCN2CC[C@@H](O)CCC2=O)cc1	1.6	1.5	-2.9	4.0	-1.9	-0.4	.
Cc1ccc(C(C[N+](=O)[O-])c2c(C)[nH]n(-c3ccccc3)c2=O)cc1 (stereo not given)	4.2	5.3	1.9	-0.9	0.7	16.7*	-4.2
Cc1nn(CCC(=O)NNC(=O)Nc2ccccc2F)c(C)c1[N+](=O)[O-]	.	-7.0	2.2	.	-1.4	.	.
CN1C(=O)[C@@]2(C3=C(CCCC3=O)OC3=C2C(=O)CC(C)(C)C3)c2ccccc21	.	6.1	6.0	8.6	-1.3	.	.
C=CC[C@@]1(c2ccccc2)Oc2ccccc2-c2nc3ccccc3nc21	.	-4.9	-10.9	.	0.2	.	.
COc1ccc(CN2CN3Cc4cc(OC)ccc4C3CS2(=O)=O)cc1 (stereo not given)	.	-2.0	-1.8	.	1.9	.	.
CCOc1ccc(OCC)c(NS(=O)(=O)c2cn(C)cn2)c1	8.4	-0.4	0.7	1.5	1.7	-2.1	.
COc1ccc2c(c1)oc(=O)c1ccccc12	0.5	1.6	6.6	3.9	2.0	15.1*	22.6*
CCOC(=O)Cc1nnc(NC(=O)CSc2nnc3c(n2)[nH]c2ccccc23)s1	-5.0	-18.7	-13.0	7.4	1.6	21.6*	4.8
CC(C)CN1C(=O)C[C@]2(C(=O)N(C)c3ccc(NS(=O)(=O)C4CCCCC4)cc32)C1c1ccccc1 (stereo not given in full)	.	5.0	9.7	.	5.2	.	.
OCc1ccccc1SSc1ccccc1CO	.	-9.1	-9.7	-0.2	106.0*	47.9*	41.5*
Cn1c(=O)c2c(ncn2CC(=O)Nc2nc(-c3ccccc3Cl)cs2)n(C)c1=O	0.7	-7.2	-6.8	-4.7	5.5	90.0*	2.3
CCOC(=O)CN1C(=O)[C@]2(OCCC=C[C@H]2C)c2ccccc21	.	6.7	6.5	1.2	0.6	.	.
FC(F)Oc1ccc(-c2csc(NNC3=NCCCCC3)n2)cc1	12.4	6.8	18.6	4.3	38.4*	19.5*	4.5
CC(=O)Nc1ccc(OCC(C)CN2CCC(C(O)(c3ccccc3)c3ccccc3)CC2)cc1 (stereo not given)	.	3.2	-3.6	.	-3.0	.	.
COC(=O)[C@]12C[C@H](CC(=O)NCc3cccc(C(F)(F)F)c3)C(=O)N(Cc3ccc4c(c3)OCO4)C1=C[C@H](C(C)(C)C)O[C@@H]2C	.	2.0	-3.0	10.1	-0.6	.	.
